Measurements taken from article PMC3778312 (British Journal of Cancer, 2013).
Entries after “also recorded” stand apart in the source; their conditions may differ.

Tests used:
[1] = Phase 1 safety monitoring of PX-866 with docetaxel; assay type: in vivo, human
Method in brief: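 Open-label dose escalation in cohorts of 6–9 patients at 4, 6 or 8 mg oral daily test compound plus docetaxel 75 mg m−2 IV every 21 days, with dexamethasone premedication. All patients receiving ≥1 dose had vital signs, labs and exams; AEs were graded by NCI CTCAE v4.02. DLTs included related grade ≥3 events, febrile grade 3/4 neutropenia, platelets <25 000 per μl and ANC <500 per μl for >7 days.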

incurable solid tumours = assay: Phase 1 antitumour activity of PX-866 with docetaxel; assay type: in vivo, human
Method in brief: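 Test compound given orally at 4, 6 or 8 mg daily (fasting) with docetaxel 75 mg m−2 IV every 21 days. In cycle 1, docetaxel was given on day 1 and the test compound started on day 8. Response was assessed about every 6 weeks by RECIST 1.1, with PSA per PCWG allowed in mCRPC. PFS ran from consent to progression or death. Archival tumour was genotyped for PIK3CA/KRAS by shifted termination assay.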

PI3Kα = details: read-out: IC50 against PI3Kα; ref Wipf et al, 2004; cited from earlier work
PI-3Kβ = details: read-out: IC50 against PI-3Kβ; ref Wipf et al, 2004; cited from earlier work
A-549 NSCLC xenografts = details: single agent; ref Ihle et al, 2005; Koul et al, 2010; cited from earlier work
[2] = system: OvCar-3 ovarian cancer xenografts; details: single agent; ref Ihle et al, 2005; Koul et al, 2010; cited from earlier work
[3] = system: HT29 colon cancer xenografts; details: single agent; ref Ihle et al, 2005; Koul et al, 2010; cited from earlier work
U87 glioma xenografts = details: single agent; ref Ihle et al, 2005; Koul et al, 2010; cited from earlier work
[4] = system: Patient-derived SCCHN xenografts; details: PX-866 and docetaxel compared with either agent alone; ref Bowles et al, 2011; cited from earlier work
advanced solid tumors = details: ref Hong et al, 2012, cited from earlier work
[5] = PX-866 with docetaxel, 43 patients
[6] = Total, all PX-866 doses + docetaxel, N=43

For `C=CCN(/C=C1/C(=O)O[C@H](COC)[C@@]2(C)C1=C(O)C(=O)C1=C2[C@H](OC(C)=O)C[C@]2(C)C(=O)CC[C@@H]12)CC=C` [PX-866], the “Treatment-emergent AE: Neutropenia” value ([1]; PX-866 8 mg + docetaxel, N=23) was 6 (26) N (%), the “Treatment-emergent AE: Oedema peripheral” value ([1]; PX-866 8 mg + docetaxel, N=23) was 7 (30) N (%) and the “Treatment-emergent AE: Oropharyngeal pain” value ([1]; PX-866 8 mg + docetaxel, N=23) was 5 (22) N (%). The “Treatment-emergent AE: Pyrexia” value ([1]; PX-866 8 mg + docetaxel, N=23) was 6 (26) N (%), the “Treatment-emergent AE: Stomatitis” value ([1]; PX-866 8 mg + docetaxel, N=23) was 4 (17) N (%) and the “Treatment-emergent AE: Vomiting” value ([1]; PX-866 8 mg + docetaxel, N=23) was 14 (61) N (%). For the same molecule, the “Treatment-emergent AEs, frequency by severity: Grade 1” value ([1]; PX-866 8 mg + docetaxel, N=23) was 84 (50) N (%), the “Treatment-emergent AEs, frequency by severity: Grade 2” value ([1]; PX-866 8 mg + docetaxel, N=23) was 62 (37) N (%) and the “Treatment-emergent AEs, frequency by severity: Grade 3” value ([1]; PX-866 8 mg + docetaxel, N=23) was 15 (9) N (%). The “Treatment-emergent AEs, frequency by severity: Grade 4” value ([1]; PX-866 8 mg + docetaxel, N=23) was 8 (5) N (%), the “Treatment-emergent AEs, frequency by severity: Grade 5” value ([1]; PX-866 8 mg + docetaxel, N=23) was 0 (0) N (%) and the dose-limiting toxicities ([1]; PX-866 4, 6, 8 mg daily with docetaxel 75 mg m^−2) was “No dose-limiting toxicities; also recorded: No DLTs”. The tolerability ([1]; PX-866 and docetaxel) was “well tolerated”, the “gastrointestinal disorders, PX-866-related” value [1, 5] was 83.7% and the “study drug-related diarrhoea, patients” value [1, 5] was 76.7%. The “Grade 3/4 AE related to PX-866: diarrhoea” value ([1]; PX-866 with docetaxel, N=43) was 3 N, the “Grade 3/4 AE related to PX-866: nausea” value ([1]; PX-866 with docetaxel, N=43) was 2 N and the “SAEs considered related to study treatment” value ([1]; PX-866 with docetaxel, N=43) was 17. The “patients who experienced serious AEs” value ([1]; PX-866 with docetaxel, N=43) was “Twenty”, the “treatment-emergent AE neutropenia” value ([1]; PX-866 with docetaxel, N=43) was 40% and the “treatment-emergent AE peripheral oedema” value ([1]; PX-866 with docetaxel, N=43) was 40%. The “treatment-emergent AE vomiting” value ([1]; PX-866 with docetaxel, N=43) was 51%, the “Treatment-emergent AE: Alopecia” value [1, 6] was 12 (28) N (%) and the “Treatment-emergent AE: Anaemia” value [1, 6] was 13 (30) N (%). For the same molecule, the “Treatment-emergent AE: Arthralgia” value [1, 6] was 7 (16) N (%), the “Treatment-emergent AE: Asthenia” value [1, 6] was 11 (26) N (%) and the “Treatment-emergent AE: Bone pain” value [1, 6] was 9 (21) N (%). The “Treatment-emergent AE: Constipation” value [1, 6] was 13 (30) N (%), the “Treatment-emergent AE: Cough” value [1, 6] was 10 (23) N (%) and the “Treatment-emergent AE: Decreased appetite” value [1, 6] was 15 (35) N (%). The “Treatment-emergent AE: Dehydration” value [1, 6] was 15 (35) N (%), the “Treatment-emergent AE: Diarrhoea” value [1, 6] was 33 (77) N (%) and the “Treatment-emergent AE: Dizziness” value [1, 6] was 7 (16) N (%). The “Treatment-emergent AE: Dysgeusia” value [1, 6] was 8 (19) N (%), the “Treatment-emergent AE: Epistaxis” value [1, 6] was 7 (16) N (%) and the “Treatment-emergent AE: Fatigue” value [1, 6] was 26 (61) N (%). The “Treatment-emergent AE: Hypokalemia” value [1, 6] was 9 (21) N (%), the “Treatment-emergent AE: Nausea” value [1, 6] was 25 (58) N (%) and the “Treatment-emergent AE: Neutropenia” value [1, 6] was 17 (40) N (%). For the same molecule, the “Treatment-emergent AE: Oedema peripheral” value [1, 6] was 17 (40) N (%), the “Treatment-emergent AE: Oropharyngeal pain” value [1, 6] was 7 (16) N (%) and the “Treatment-emergent AE: Pyrexia” value [1, 6] was 11 (26) N (%). For the same molecule, the “Treatment-emergent AE: Stomatitis” value [1, 6] was 9 (21) N (%), the “Treatment-emergent AE: Vomiting” value [1, 6] was 22 (51) N (%) and the “Treatment-emergent AEs, frequency by severity: Grade 1” value [1, 6] was 152 (51) N (%). For the same molecule, the “Treatment-emergent AEs, frequency by severity: Grade 2” value [1, 6] was 102 (34) N (%), the “Treatment-emergent AEs, frequency by severity: Grade 3” value [1, 6] was 28 (9) N (%) and the “Treatment-emergent AEs, frequency by severity: Grade 4” value [1, 6] was 18 (6) N (%). For the same molecule, the “Treatment-emergent AEs, frequency by severity: Grade 5” value [1, 6] was 0 (0) N (%), the “RP2D of PX-866 in combination” value ([1]; daily, with docetaxel 75 mg m^−2 IV every 21 days) was 8 mg and the deaths on study ([1]; two after progressive disease, one pneumonia unrelated to either study drug) was “three”. The “evaluable patients remaining on study in excess of 180 days” value (incurable solid tumours; 11 out of 35) was 31%, the “best response: partial response (PR)” value (incurable solid tumours; 35 evaluable patients (2 patients)) was 6% and the “best response: disease progression (PD)” value (incurable solid tumours; 35 evaluable patients (11 patients)) was 31%. For the same molecule, the “median PFS, PIK3CA-MUT/KRAS-WT” value (incurable solid tumours; N=6, range: 49–334, P=0.23 vs WT/WT) was 175 days, the “median PFS, mutational status unknown” value (incurable solid tumours; N=12, range: 1–569) was 77.5 days and the “median PFS, PIK3CA-WT/KRAS-WT” value (incurable solid tumours; N=20, range: 1–342) was 49 days. The “PR+SD rate” value (incurable solid tumours; evaluable patients) was 69%, the “overall median progression-free survival (PFS)” value (incurable solid tumours; range: 1–569) was 73.5 days and the “patients with tumour shrinkage of ⩾15%” value (incurable solid tumours; ten patients) was 29%. The IC50 (PI3Kα) was 39 ± 21 nM, the IC50 (PI-3Kβ) was 88 ± 27 nM and the tumour growth (A-549 NSCLC xenografts) was “delays tumour growth”. The tumour growth [2] was “delays tumour growth”, the tumour growth [3] was “delays tumour growth” and the tumour growth (U87 glioma xenografts) was “delays tumour growth”. For the same molecule, the tumour suppression [4] was “enhanced tumour suppression”, the “single-agent MTD” value (advanced solid tumors; previously determined, daily) was 8 mg and the “time PX-866 may be given safely” value (advanced solid tumors) was “over 1 year”. For the same molecule, the “best response per RECIST 1.1: stable disease, share of evaluable patients” value (advanced solid tumors; single-agent PX-866, week 6) was “over 50%” and the “recommended phase 2 dose (RP2D), single agent” value (advanced solid tumors; single-agent PX-866) was 8 mg daily.
